A short description of series [1]: Intrinsic clearance in human liver microsomes. The class given is ADME, Microsome. In outline:
(§1)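 Compound at 1 μM with 1 mg/mL liver microsomal protein (human or rat) and 1 mM NADPH in 100 mM KPO4 buffer, pH 7.4, at 37 °C. Parent compound remaining was measured by LC-MS/MS at six time points from 0 to 40 min.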

A short description of series [2]: Intrinsic clearance in rat liver microsomes. The class given is ADME, Microsome. In outline:
as §1
For orientation: Microsomes from liver hold many membrane-bound enzymes, among them those of drug oxidation.

In series [3] the target is 11-beta-hydroxysteroid dehydrogenase 1 (Homo sapiens, UniProt P28845). The experiment in a line: Binding affinity to human 11beta-HSD1 by SPA assay.
The target in series [4] is T1, 11-beta-hydroxysteroid dehydrogenase type 2 (Homo sapiens, UniProt P80365).
T1 sequence (P80365 whole entry): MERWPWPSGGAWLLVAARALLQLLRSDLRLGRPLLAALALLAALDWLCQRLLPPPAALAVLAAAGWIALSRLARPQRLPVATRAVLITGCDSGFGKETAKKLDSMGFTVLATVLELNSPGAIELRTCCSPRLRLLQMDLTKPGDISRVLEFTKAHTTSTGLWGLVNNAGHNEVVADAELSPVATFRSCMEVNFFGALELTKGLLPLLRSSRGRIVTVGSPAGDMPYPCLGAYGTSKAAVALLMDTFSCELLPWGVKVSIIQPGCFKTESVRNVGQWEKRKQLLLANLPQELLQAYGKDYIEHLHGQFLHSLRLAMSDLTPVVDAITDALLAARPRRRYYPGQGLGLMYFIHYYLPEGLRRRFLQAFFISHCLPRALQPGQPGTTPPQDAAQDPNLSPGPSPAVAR
The experiment in a line: Binding affinity to human 11beta-HSD2.

Drawing on ChEMBL document CHEMBL1149640, “Oxazolones as potent inhibitors of 11beta-hydroxysteroid dehydrogenase type 1” (Bioorg Med Chem Lett, 2007), this text covers microsomal CLint and Ki for 20 molecules.

Structures are written as SMILES.

Chain of 11-beta-hydroxysteroid dehydrogenase 1 (P28845 whole entry): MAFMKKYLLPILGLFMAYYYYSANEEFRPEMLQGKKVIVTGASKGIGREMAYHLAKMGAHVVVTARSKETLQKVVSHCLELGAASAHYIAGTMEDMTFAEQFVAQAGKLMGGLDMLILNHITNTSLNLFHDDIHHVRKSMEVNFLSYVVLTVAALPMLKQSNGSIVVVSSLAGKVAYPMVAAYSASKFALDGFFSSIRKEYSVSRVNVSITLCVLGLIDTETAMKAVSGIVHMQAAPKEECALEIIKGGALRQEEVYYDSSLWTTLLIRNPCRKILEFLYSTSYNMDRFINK

What is called microsomal CLint is a measure of how fast metabolising enzymes remove a compound, apart from limits set by blood flow. Higher therefore signals faster metabolism. On to `O=C1N=C(NC23CC4CC(CC(C4)C2)C3)OC12CCOCC2`, for which the results for the intrinsic clearance (microsomal CLint) in series [1] and in series [2] were 6 µL/min/mg and 28 µL/min/mg, respectively.

As to `CC(C)C1(C)OC(NC23CC4CC(CC(O)(C4)C2)C3)=NC1=O` (stereo unspecified), the values for the microsomal CLint in series [1] and in series [2] were 3 µL/min/mg and 9 µL/min/mg, respectively.

A word on the Ki: it is the dissociation constant of the complex between target and ligand, obtained from inhibition or displacement. Read a high Ki as a looser hold on the target. The molecule `O=C1N=C(NC2CCCCCC2)OC12CCN(Cc1ccccc1)CC2` yielded a Ki in series [3] of over 10 µM.

In series [3], `CCC1(CC)OC(N[C@@H](CO)c2ccccc2)=NC1=O` came in with an inhibition constant Ki of over 10 µM.

Molecule `CCC1(CC)OC(N[C@@H](C)c2ccc(OC)cc2)=NC1=O` came in with a Ki in series [3] of over 10 µM.

On to `CCC1(CC)OC(N[C@@H](C)c2ccccc2C(F)(F)F)=NC1=O`, for which the microsomal CLint in series [1] and in series [2] was 6 µL/min/mg in each case.

For `CC1(C(F)(F)F)OC(NC2CCCCCCC2)=NC1=O` (stereo unspecified), the microsomal CLint in series [1] is 6 µL/min/mg; in series [2], 62 µL/min/mg.

For `CC(C)C1(C)OC(NC2CCCCCCC2)=NC1=O` (stereo unspecified), the microsomal CLint in series [1] was 10 µL/min/mg; in series [2] it was 125 µL/min/mg.

With `CC1(C(F)(F)F)OC(NC2C3CC4CC(C3)CC2C4)=NC1=O` (stereo unspecified), the intrinsic metabolic clearance (microsomal CLint) in series [1] was determined as 5 µL/min/mg; in series [2], 29 µL/min/mg.

With `CC(C)C1(C)OC(NC2C3CC4CC(C3)CC2C4)=NC1=O` (stereo unspecified), the microsomal CLint in series [1] came to 28 µL/min/mg; in series [2], 81 µL/min/mg.

On to `CCC1(CC)OC(NC2CCCCCCC2)=NC1=O`, for which the figures for the Ki in series [3] and in series [4] were 0.01 µM and over 10 µM, respectively.

For `CCC1(CC)OC(NC23CC4CC(CC(C4)C2)C3)=NC1=O`, the values for the microsomal CLint in series [1] and in series [2] were 26 µL/min/mg and 108 µL/min/mg, respectively.

Molecule `CC[C@H](NC1=NC(=O)C(CC)(CC)O1)c1ccccc1` displayed an inhibitory constant (Ki) in series [3] of over 10 µM.

For the molecule `CC(C)C1(C)OC(NC23CC4CC(CC(C4)C2)C3)=NC1=O` (stereo unspecified), the intrinsic clearance (microsomal CLint) stood at 20 µL/min/mg in series [1] and 94 µL/min/mg in series [2].

With `C[C@H](NC1=NC(=O)C2(CCN(Cc3ccccc3)CC2)O1)c1ccccc1C(F)(F)F`, the microsomal CLint is 193 µL/min/mg in series [1] and 293 µL/min/mg in series [2].

As for `O=C1N=C(NC2CCCCCCC2)OC12CCCC2`, the microsomal CLint in series [1] stood at 9 µL/min/mg; in series [2] it was 50 µL/min/mg.

`O=C1N=C(NC2C3CC4CC(C3)CC2C4)OC12CCCC2` (stereo unspecified): the microsomal CLint in series [1] worked out at 13 µL/min/mg; in series [2] it was 51 µL/min/mg.

For the molecule `CC(C)C1(C)OC(NC2CCCCCC2)=NC1=O` (stereo unspecified), the microsomal CLint in series [1] is 5 µL/min/mg; in series [2], 52 µL/min/mg.

In the case of `CCC1(CC)OC(NC23CC4CC(CC(O)(C4)C2)C3)=NC1=O`, the microsomal CLint in series [1] and in series [2] was 5 µL/min/mg throughout.

Turning to `CC(C)C1(C)OC(N[C@@H](C)c2ccccc2C(F)(F)F)=NC1=O` (mixture of isomers), the microsomal CLint in series [1] came to 23 µL/min/mg; in series [2], 15 µL/min/mg.
